Source: ChEMBL document CHEMBL5058577, “EUbOPEN Chemogenomics Library 2 (Multiplex)” (2022)

System: Fibroblast
Experiment: Multiplex assay against human fibroblast
Assay type: toxicity, cell-based
In short: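 Cells stained live at seeding with Hoechst33342, BioTracker Green Microtubule Cytoskeleton Dye, MitoTracker Red and Annexin V Alexa Fluor 680 were imaged on a CQ1 microscope at 37°C and 5% CO2 after compound addition. Their classification by CellPathfinder machine-learning gating ran from Hoechst high-intensity objects versus normal cells, to healthy, pyknosed or fragmented nuclei among normal cells, to mitotic or apoptotic among pyknosed cells. Tubulin, mitochondrial-mass and membrane-permeability phenotypes are per cents of healthy-nucleus cells.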

[1] = 12 h, 1 µM, compound concentration 1 uM, replicate 1
[2] = 12 h, 1 µM, compound concentration 1 uM, replicate 2
[3] = 12 h, 10 µM, compound concentration 10 uM, replicate 1
[4] = 12 h, 10 µM, compound concentration 10 uM, replicate 2
[5] = 24 h, 1 µM, compound concentration 1 uM, replicate 1
[6] = 24 h, 1 µM, compound concentration 1 uM, replicate 2
[7] = 24 h, 10 µM, compound concentration 10 uM, replicate 1
[8] = 24 h, 10 µM, compound concentration 10 uM, replicate 2
[9] = 48 h, 1 µM, compound concentration 1 uM, replicate 1
[10] = 48 h, 1 µM, compound concentration 1 uM, replicate 2
[11] = 48 h, 10 µM, compound concentration 10 uM, replicate 1
[12] = 48 h, 10 µM, compound concentration 10 uM, replicate 2

Structure (SMILES): CCCn1c(=O)c2[nH]c(C3CCCC3)nc2n(CCC)c1=O [1,3-DIPROPYL-8-CYCLOPENTYLXANTHINE [DPCPX]]
- Population Apoptotic (%) [1]: 38%
- Population Fragmented Nuclei (%) [1]: 10%
- Population Healthy Nuclei (%) [1]: 73%
- Population Hoechst High Intensity Objects (%) [1]: 3%
- Population Membrane Permeable-Phenotype (%) [1]: 0%
- Population Mitochondria Different-Phenotype (%) [1]: 1%
- Population Mitotic Cells (%) [1]: 61%
- Population Normal (%) [1]: 96%
- Population Pyknosed Nuclei (%) [1]: 15%
- Population Tubulin-Different-Phenotype (%) [1]: 29%
- Total Cell Count [1]: 175
- Population Apoptotic (%) [2]: 30%
- Population Fragmented Nuclei (%) [2]: 25%
- Population Healthy Nuclei (%) [2]: 46%
- Population Membrane Permeable-Phenotype (%) [2]: 1%
- Population Mitochondria Different-Phenotype (%) [2]: 10%
- Population Mitotic Cells (%) [2]: 69%
- Population Pyknosed Nuclei (%) [2]: 28%
- Population Tubulin-Different-Phenotype (%) [2]: 50%
- Total Cell Count [2]: 156
- Population Apoptotic (%) [3]: 58%
- Population Fragmented Nuclei (%) [3]: 18%
- Population Healthy Nuclei (%) [3]: 65%
- Population Hoechst High Intensity Objects (%) [3]: 3%
- Population Membrane Permeable-Phenotype (%) [3]: 0%
- Population Mitochondria Different-Phenotype (%) [3]: 10%
- Population Mitotic Cells (%) [3]: 41%
- Population Normal (%) [3]: 96%
- Population Pyknosed Nuclei (%) [3]: 17%
- Population Tubulin-Different-Phenotype (%) [3]: 47%
- Total Cell Count [3]: 104
- Population Apoptotic (%) [4]: 25%
- Population Fragmented Nuclei (%) [4]: 32%
- Population Healthy Nuclei (%) [4]: 47%
- Population Hoechst High Intensity Objects (%) [4]: 6%
- Population Membrane Permeable-Phenotype (%) [4]: 12%
- Population Mitochondria Different-Phenotype (%) [4]: 3%
- Population Mitotic Cells (%) [4]: 75%
- Population Normal (%) [4]: 93%
- Population Pyknosed Nuclei (%) [4]: 20%
- Population Tubulin-Different-Phenotype (%) [4]: 59%
- Total Cell Count [4]: 129
- Population Apoptotic (%) [5]: 50%
- Population Fragmented Nuclei (%) [5]: 13%
- Population Healthy Nuclei (%) [5]: 77%
- Population Hoechst High Intensity Objects (%) [5]: 2%
- Population Membrane Permeable-Phenotype (%) [5]: 0%
- Population Mitochondria Different-Phenotype (%) [5]: 2%
- Population Mitotic Cells (%) [5]: 50%
- Population Normal (%) [5]: 97%
- Population Pyknosed Nuclei (%) [5]: 9%
- Population Tubulin-Different-Phenotype (%) [5]: 30%
- Total Cell Count [5]: 177
- Population Apoptotic (%) [6]: 75%
- Population Fragmented Nuclei (%) [6]: 30%
- Population Healthy Nuclei (%) [6]: 48%
- Population Hoechst High Intensity Objects (%) [6]: 3%
- Population Membrane Permeable-Phenotype (%) [6]: 4%
- Population Mitochondria Different-Phenotype (%) [6]: 12%
- Population Mitotic Cells (%) [6]: 24%
- Population Normal (%) [6]: 96%
- Population Pyknosed Nuclei (%) [6]: 21%
- Population Tubulin-Different-Phenotype (%) [6]: 54%
- Total Cell Count [6]: 159
- Population Apoptotic (%) [7]: 63%
- Population Fragmented Nuclei (%) [7]: 17%
- Population Healthy Nuclei (%) [7]: 61%
- Population Hoechst High Intensity Objects (%) [7]: 3%
- Population Membrane Permeable-Phenotype (%) [7]: 6%
- Population Mitochondria Different-Phenotype (%) [7]: 9%
- Population Mitotic Cells (%) [7]: 36%
- Population Normal (%) [7]: 96%
- Population Pyknosed Nuclei (%) [7]: 22%
- Population Tubulin-Different-Phenotype (%) [7]: 49%
- Total Cell Count [7]: 104
- Population Apoptotic (%) [8]: 20%
- Population Fragmented Nuclei (%) [8]: 35%
- Population Healthy Nuclei (%) [8]: 40%
- Population Hoechst High Intensity Objects (%) [8]: 6%
- Population Membrane Permeable-Phenotype (%) [8]: 8%
- Population Mitochondria Different-Phenotype (%) [8]: 4%
- Population Mitotic Cells (%) [8]: 79%
- Population Normal (%) [8]: 93%
- Population Pyknosed Nuclei (%) [8]: 24%
- Population Tubulin-Different-Phenotype (%) [8]: 63%
- Total Cell Count [8]: 125
- Population Apoptotic (%) [9]: 72%
- Population Fragmented Nuclei (%) [9]: 16%
- Population Healthy Nuclei (%) [9]: 70%
- Population Hoechst High Intensity Objects (%) [9]: 2%
- Population Membrane Permeable-Phenotype (%) [9]: 0%
- Population Mitochondria Different-Phenotype (%) [9]: 1%
- Population Mitotic Cells (%) [9]: 27%
- Population Normal (%) [9]: 97%
- Population Pyknosed Nuclei (%) [9]: 12%
- Population Tubulin-Different-Phenotype (%) [9]: 35%
- Total Cell Count [9]: 182
- Population Apoptotic (%) [10]: 47%
- Population Fragmented Nuclei (%) [10]: 39%
- Population Healthy Nuclei (%) [10]: 48%
- Population Hoechst High Intensity Objects (%) [10]: 7%
- Population Membrane Permeable-Phenotype (%) [10]: 5%
- Population Mitochondria Different-Phenotype (%) [10]: 12%
- Population Mitotic Cells (%) [10]: 52%
- Population Normal (%) [10]: 92%
- Population Tubulin-Different-Phenotype (%) [10]: 55%
- Total Cell Count [10]: 170
- Population Apoptotic (%) [11]: 57%
- Population Fragmented Nuclei (%) [11]: 24%
- Population Healthy Nuclei (%) [11]: 55%
- Population Hoechst High Intensity Objects (%) [11]: 3%
- Population Membrane Permeable-Phenotype (%) [11]: 1%
- Population Mitochondria Different-Phenotype (%) [11]: 13%
- Population Mitotic Cells (%) [11]: 42%
- Population Normal (%) [11]: 96%
- Population Pyknosed Nuclei (%) [11]: 20%
- Population Tubulin-Different-Phenotype (%) [11]: 50%
- Total Cell Count [11]: 98
- Population Apoptotic (%) [12]: 50%
- Population Fragmented Nuclei (%) [12]: 43%
- Population Healthy Nuclei (%) [12]: 45%
- Population Hoechst High Intensity Objects (%) [12]: 2%
- Population Membrane Permeable-Phenotype (%) [12]: 16%
- Population Mitochondria Different-Phenotype (%) [12]: 8%
- Population Mitotic Cells (%) [12]: 50%
- Population Normal (%) [12]: 97%
- Population Pyknosed Nuclei (%) [12]: 10%
- Population Tubulin-Different-Phenotype (%) [12]: 78%
- Total Cell Count [12]: 136
